Values after ≈ are worked out from the molar mass of the structure shown.
Columns and labels:
Format in all cases: functional
[1] = test system: Candida albicans; test: Antimicrobial activity against Candida albicans SC5314 after 24 hrs by serial dilution method; settings: SC5314, 24 h
How it was run: (§1)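 Broth serial dilution MIC in 96-well plates following NCCLS/CLSI methods. Compounds were dissolved in DMSO and serially diluted in growth medium, with incubation at 35 °C. […] C. parapsilosis 22019 served as the quality-control strain in each assay.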

[2] = test system: Cryptococcus neoformans; test: Antimicrobial activity against Cryptococcus neoformans 32609 after 72 hrs by serial dilution method; settings: Cryptococcus neoformans, 32609, 72 h; how it was run: as §1
[3] = test system: Aspergillus fumigatus; test: Antimicrobial activity against Aspergillus fumigatus 7544 after 48 hrs by serial dilution method; settings: Aspergillus fumigatus, 7544, 48 h; how it was run: as §1
[4] = test system: Candida parapsilosis; test: Antimicrobial activity against Candida parapsilosis 22019 after 24 hrs by serial dilution method; settings: Lodderomyces parapsilosis, 22019, 24 h; how it was run: as §1
[5] = test system: Candida albicans; test: Antimicrobial activity against Candida albicans Y0109 after 24 hrs by serial dilution method; settings: Y0109, 24 h; how it was run: as §1
[6] = test system: Nakaseomyces glabratus; test: Antimicrobial activity against Candida glabrata 537 after 24 hrs by serial dilution method; settings: Nakaseomyces glabratus, 537, 24 h; how it was run: as §1

| SMILES | MIC [1] [µg/mL] | MIC [2] [µg/mL] | MIC [3] [µg/mL] | MIC [4] [µg/mL] | MIC [5] [µg/mL] | MIC [6] [µg/mL] |
| --- | --- | --- | --- | --- | --- | --- |
| C[C@@H](N1CCn2ncnc2C1)[C@](O)(Cn1cncn1)c1ccc(F)cc1F | 0.25 (≈ 0.666 µM) | 0.5 (≈ 1.33 µM) | 16 (≈ 42.6 µM) | 0.25 (≈ 0.666 µM) | 0.25 (≈ 0.666 µM) | 0.5 (≈ 1.33 µM) |
| C[C@@H](N1CCn2nc(C(F)(F)F)nc2C1)[C@](O)(Cn1cncn1)c1ccc(F)cc1F | 0.25 (≈ 0.564 µM) | 0.5 (≈ 1.13 µM) | 32 (≈ 72.2 µM) | 0.5 (≈ 1.13 µM) | 0.5 (≈ 1.13 µM) | 1 (≈ 2.26 µM) |
| C[C@@H](N1CCn2nc(-c3ccc(C#N)cc3)nc2C1)[C@](O)(Cn1cncn1)c1ccc(F)cc1F | 0.125 (≈ 0.262 µM) | 0.125 (≈ 0.262 µM) | 64 (≈ 134 µM) | 0.5 (≈ 1.05 µM) | 0.125 (≈ 0.262 µM) | 0.125 (≈ 0.262 µM) |
| Cc1cccc(-c2nc3n(n2)CCN([C@H](C)[C@](O)(Cn2cncn2)c2ccc(F)cc2F)C3)c1 | 0.0625 (≈ 0.134 µM) | 0.125 (≈ 0.269 µM) | 32 (≈ 68.7 µM) | 0.25 (≈ 0.537 µM) | 0.125 (≈ 0.269 µM) | 0.125 (≈ 0.269 µM) |
| C[C@@H](N1CCn2nc(-c3ccc(Br)cc3)nc2C1)[C@](O)(Cn1cncn1)c1ccc(F)cc1F | 0.25 (≈ 0.471 µM) | 0.25 (≈ 0.471 µM) | 16 (≈ 30.2 µM) | 0.5 (≈ 0.943 µM) | 0.125 (≈ 0.236 µM) | 0.5 (≈ 0.943 µM) |
| C[C@@H](N1CCn2nc(-c3ccc(F)cc3)nc2C1)[C@](O)(Cn1cncn1)c1ccc(F)cc1F | 0.25 (≈ 0.533 µM) | 0.125 (≈ 0.266 µM) | 32 (≈ 68.2 µM) | 0.125 (≈ 0.266 µM) | 0.125 (≈ 0.266 µM) | 0.125 (≈ 0.266 µM) |
| C[C@@H](N1CCn2nc(-c3ccc(Cl)cc3)nc2C1)[C@](O)(Cn1cncn1)c1ccc(F)cc1F | 0.25 (≈ 0.514 µM) | 0.125 (≈ 0.257 µM) | 16 (≈ 32.9 µM) | 0.5 (≈ 1.03 µM) | 0.125 (≈ 0.257 µM) | 0.5 (≈ 1.03 µM) |
| C[C@@H](N1CCn2nc(-c3cccc(Cl)c3)nc2C1)[C@](O)(Cn1cncn1)c1ccc(F)cc1F | 0.25 (≈ 0.514 µM) | 2 (≈ 4.12 µM) | 64 (≈ 132 µM) | 1 (≈ 2.06 µM) | 0.125 (≈ 0.257 µM) | 1 (≈ 2.06 µM) |
| C[C@@H](N1CCn2nc(-c3cccc(Br)c3)nc2C1)[C@](O)(Cn1cncn1)c1ccc(F)cc1F | 0.25 (≈ 0.471 µM) | 1 (≈ 1.89 µM) | 16 (≈ 30.2 µM) | 0.5 (≈ 0.943 µM) | 0.125 (≈ 0.236 µM) | 1 (≈ 1.89 µM) |
| C[C@@H](N1CCn2nc(-c3cccc(C(F)(F)F)c3)nc2C1)[C@](O)(Cn1cncn1)c1ccc(F)cc1F | 0.5 (≈ 0.963 µM) | 2 (≈ 3.85 µM) | 16 (≈ 30.8 µM) | 0.5 (≈ 0.963 µM) | 2 (≈ 3.85 µM) | 0.25 (≈ 0.481 µM) |
| C[C@@H](N1CCn2nc(-c3ccc(C(F)(F)F)cc3)nc2C1)[C@](O)(Cn1cncn1)c1ccc(F)cc1F | 0.25 (≈ 0.481 µM) | 1 (≈ 1.93 µM) | 16 (≈ 30.8 µM) | 0.5 (≈ 0.963 µM) | 0.5 (≈ 0.963 µM) | 0.125 (≈ 0.241 µM) |
| C[C@@H](N1CCn2nc(-c3ccc(F)cc3F)nc2C1)[C@](O)(Cn1cncn1)c1ccc(F)cc1F | 0.125 (≈ 0.256 µM) | 0.5 (≈ 1.03 µM) | > 64 | 0.25 (≈ 0.513 µM) | 0.125 (≈ 0.256 µM) | 0.5 (≈ 1.03 µM) |
| CC(C)c1cccc(-c2nc3n(n2)CCN([C@H](C)[C@](O)(Cn2cncn2)c2ccc(F)cc2F)C3)c1 | 0.25 (≈ 0.507 µM) | 8 (≈ 16.2 µM) | 16 (≈ 32.4 µM) | 4 (≈ 8.1 µM) | 4 (≈ 8.1 µM) | 4 (≈ 8.1 µM) |
| Cc1ccc(-c2nc3n(n2)CCN([C@H](C)[C@](O)(Cn2cncn2)c2ccc(F)cc2F)C3)cc1 | 0.0625 (≈ 0.134 µM) | 0.125 (≈ 0.269 µM) | 32 (≈ 68.7 µM) | 0.125 (≈ 0.269 µM) | 0.125 (≈ 0.269 µM) | 0.125 (≈ 0.269 µM) |
| COc1ccc(-c2nc3n(n2)CCN([C@H](C)[C@](O)(Cn2cncn2)c2ccc(F)cc2F)C3)cc1 | 0.0625 (≈ 0.13 µM) | 0.125 (≈ 0.26 µM) | 32 (≈ 66.5 µM) | 0.25 (≈ 0.519 µM) | 0.125 (≈ 0.26 µM) | 0.125 (≈ 0.26 µM) |
| C[C@@H](N1CCn2nc(-c3cccc(F)c3)nc2C1)[C@](O)(Cn1cncn1)c1ccc(F)cc1F | 0.125 (≈ 0.266 µM) | 0.5 (≈ 1.07 µM) | 16 (≈ 34.1 µM) | 0.5 (≈ 1.07 µM) | 0.125 (≈ 0.266 µM) | 0.25 (≈ 0.533 µM) |
| C[C@@H](N1CCn2nc(-c3cccc(C#N)c3)nc2C1)[C@](O)(Cn1cncn1)c1ccc(F)cc1F | 0.125 (≈ 0.262 µM) | 0.5 (≈ 1.05 µM) | 16 (≈ 33.6 µM) | 0.125 (≈ 0.262 µM) | 0.125 (≈ 0.262 µM) | 0.5 (≈ 1.05 µM) |
| COc1cccc(-c2nc3n(n2)CCN([C@H](C)[C@](O)(Cn2cncn2)c2ccc(F)cc2F)C3)c1 | 0.0625 (≈ 0.13 µM) | 0.25 (≈ 0.519 µM) | 32 (≈ 66.5 µM) | 0.25 (≈ 0.519 µM) | 0.125 (≈ 0.26 µM) | 0.125 (≈ 0.26 µM) |
| CC(C)c1ccc(-c2nc3n(n2)CCN([C@H](C)[C@](O)(Cn2cncn2)c2ccc(F)cc2F)C3)cc1 | 0.5 (≈ 1.01 µM) | 2 (≈ 4.05 µM) | 16 (≈ 32.4 µM) | 1 (≈ 2.03 µM) | 0.5 (≈ 1.01 µM) | 1 (≈ 2.03 µM) |
| C[C@@H](N1CCn2nc(-c3cccs3)nc2C1)[C@](O)(Cn1cncn1)c1ccc(F)cc1F | 0.125 (≈ 0.273 µM) | 0.125 (≈ 0.273 µM) | 8 (≈ 17.5 µM) | 0.125 (≈ 0.273 µM) | 0.125 (≈ 0.273 µM) | 0.25 (≈ 0.546 µM) |
